Ki and IC50 data for 10 compounds are collected here from ChEMBL document CHEMBL1152574, “Novel 2H-isoquinolin-3-ones as antiplasmodial falcipain-2 inhibitors” (Bioorg Med Chem, 2009).

One may read the Ki as a measure of affinity in units of concentration, obtained from inhibition or displacement. Usually IC50 stands for the midpoint of a concentration-inhibition curve.

The nature of experiment [1]: Inhibition of Plasmodium falciparum falcipain-2. The gist of the method: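 Recombinant FP-2 in 100 mM sodium acetate pH 5.5, 10 mM DTT, substrate Cbz-Phe-Arg-AMC; reversibility screen at 100 µM with E-64 control, then continuous progress-curve assays with 0–100 µM inhibitor; fluorescence ex 365/em 460 nm; run twice; Ki from Dixon plot, corrected to zero substrate using Km 21.5 µM.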

The target in experiment [2] is Rhodesain (Trypanosoma brucei rhodesiense, UniProt Q95PM0). Description: Inhibition of Trypanosoma brucei rhodesiense rhodesain. The gist of the method: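 Continuous fluorometric progress-curve assay in 100 mM sodium acetate, pH 5.5, with 10 mM DTT. Substrate is Cbz-Phe-Arg-AMC (40 or 10, depending on enzyme). Inhibitors come from DMSO stocks, at increasing concentrations up to 100. AMC read at ex 365/em 460 nm, each assay run twice. Kiapp is taken from a Dixon plot and corrected to zero substrate with Km to give Ki.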
Sequence of Rhodesain (Q95PM0 whole entry): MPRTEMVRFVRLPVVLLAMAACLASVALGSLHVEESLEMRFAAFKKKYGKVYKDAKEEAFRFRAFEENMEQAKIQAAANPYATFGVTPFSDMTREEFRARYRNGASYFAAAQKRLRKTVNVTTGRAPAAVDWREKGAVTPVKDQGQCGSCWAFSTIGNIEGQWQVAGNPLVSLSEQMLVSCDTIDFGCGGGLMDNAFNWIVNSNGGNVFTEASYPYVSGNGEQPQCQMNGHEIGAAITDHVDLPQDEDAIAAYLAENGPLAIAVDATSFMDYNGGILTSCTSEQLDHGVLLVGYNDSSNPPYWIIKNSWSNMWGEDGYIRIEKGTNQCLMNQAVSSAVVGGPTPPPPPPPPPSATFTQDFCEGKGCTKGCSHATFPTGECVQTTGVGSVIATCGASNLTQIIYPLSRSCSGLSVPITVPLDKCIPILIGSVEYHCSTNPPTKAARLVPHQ

The target of experiment [3] is Cathepsin B (Homo sapiens, UniProt P07858). The experiment can be described thus: Inhibition of human cathepsin B.
The target in experiment [4] is Procathepsin L (Homo sapiens, UniProt P07711). Description: Inhibition of human cathepsin L.
Sequence of Procathepsin L (P07711 whole entry): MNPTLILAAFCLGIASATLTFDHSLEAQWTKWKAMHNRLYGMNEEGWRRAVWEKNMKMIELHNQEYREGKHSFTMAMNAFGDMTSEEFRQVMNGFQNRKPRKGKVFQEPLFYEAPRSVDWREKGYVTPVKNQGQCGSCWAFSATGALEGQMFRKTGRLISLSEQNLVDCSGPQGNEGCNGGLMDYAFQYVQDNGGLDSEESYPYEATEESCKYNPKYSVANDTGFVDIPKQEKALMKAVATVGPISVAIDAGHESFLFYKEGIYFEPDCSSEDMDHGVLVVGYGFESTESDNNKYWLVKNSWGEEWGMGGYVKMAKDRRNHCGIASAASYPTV
Experiment [5] has as its system Plasmodium falciparum. Description: Antiplasmodial activity against Plasmodium falciparum FcBR. The experiment is classed as functional, organism-based. The note with it: FCBR/Columbia. The gist of the method: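 Synchronized ring-stage parasites (strain FCBR) grown in human RBC (A Rh+), RPMI 1640 with 25 mM HEPES, 20 mM bicarbonate, 0.5% AlbuMAX I, 2.5% hematocrit, 37 °C under 94% N₂/1% O₂/5% CO₂; plated at 1% parasitemia with compounds (DMSO stock diluted 10-fold in 50% ethanol), 100–0.0488 µM, in quadruplicate; 50% ethanol as negative control; dose-dependent effect on development quantified.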

Each structure is given as a SMILES string.

For `CC(=O)Oc1cc2cc3c(cc2c(-c2ccc(N)cc2)n1)OCO3`, the Ki in experiment [1] was determined as 19.7 µM; in experiment [2] (read-out: Ki), 38.3 µM; in experiment [3] (read-out: Ki) it was 6.7 µM; in experiment [4], 13.6 µM. 58.8 µM corresponded to half-maximal inhibition in experiment [5] (IC50).

In the case of `COc1ccc(-c2c3cc4c(cc3cc(=O)n2NC(=O)OC(C)(C)C)OCO4)cc1`, the inhibition constant (Ki) was 24.4 µM in experiment [1], 19.4 µM in experiment [2] (read-out: Ki), 7.5 µM in experiment [3] (read-out: Ki) and 4.1 µM in experiment [4]. This compound yielded an IC50 in experiment [5] of 7.7 µM.

Take `CCOC(=O)Nn1c(-c2ccc(OC)cc2)c2cc3c(cc2cc1=O)OCO3`: the inhibitory constant (Ki) in experiment [1] amounted to 62.7 µM; in experiment [2] (read-out: Ki) it was 9.4 µM; in experiment [3] (read-out: Ki) it was 16.7 µM; in experiment [4] it was 7.7 µM. In experiment [5], this compound had a half-inhibitory concentration (IC50) of 8.4 µM.

Turning to `COc1ccc(-c2c3cc4c(cc3cc(=O)n2NC(=O)Nc2ccc(C(C)=O)cc2)OCO4)cc1`, the Ki in experiment [1] amounted to 5.9 µM; in experiment [2] (read-out: Ki), 14 µM; in experiment [3] (read-out: Ki), 3.7 µM; in experiment [4] it was 2.1 µM. In experiment [5], half-maximal inhibition (IC50) was put at 11.8 µM.

For the compound `COc1ccc(-c2c3cc(OC)c(OC)cc3cc(=O)n2NC(=O)OC(C)(C)C)cc1`, the Ki in experiment [1] is 40.3 µM; in experiment [2] it was “Not Active”; in experiment [3] it was “Not Active”; in experiment [4] it was 39.7 µM. 9.3 µM corresponded to half-maximal inhibition in experiment [5] (IC50).

`COc1ccc(-c2c3cc4c(cc3cc(=O)n2NC(=O)Nc2ccc(SC)cc2)OCO4)cc1`: the inhibition constant (Ki) was 6.5 µM in experiment [1], 18.7 µM in experiment [2] (read-out: Ki), 4 µM in experiment [3] (read-out: Ki) and 0.85 µM in experiment [4]. Moreover, in experiment [5], the IC50 was over 100 µM.

Regarding `COc1ccc(-c2c3cc4c(cc3cc(=O)n2N)OCO4)cc1`, the Ki in experiment [1] is 15 µM; in experiment [2] (read-out: Ki), 6.3 µM; in experiment [3] (read-out: Ki), 16.3 µM; in experiment [4], 7 µM. Further, in experiment [5], 25.5 µM corresponded to half-maximal inhibition (IC50).

Take `COc1ccc(-c2c3cc(OCc4ccccc4)c(OCc4ccccc4)cc3cc(=O)n2N)cc1`: the Ki in experiment [1] was 2.3 µM; in experiment [2] (read-out: Ki), 4 µM; in experiment [3] (read-out: Ki) it was 3.3 µM; in experiment [4], 4.2 µM. The compound further showed a half-inhibitory concentration (IC50) in experiment [5] of 16.9 µM.

In the case of `Cc1cc2cc3c(cc2c(-c2ccc(N)cc2)n1)OCO3`, the Ki in experiment [1] was 7.3 µM; in experiment [2] (read-out: Ki), 19.4 µM; in experiment [3] (read-out: Ki) it was 6.9 µM; in experiment [4], 8.7 µM. The compound also had an IC50 in experiment [5] of 38.8 µM.

Take `CC(C)C[C@H](NC(=O)[C@H]1O[C@@H]1C(=O)O)C(=O)NCCCCN=C(N)N` [E-64]: the Ki in experiment [1] stood at 0.29 µM; in experiment [3] (read-out: Ki) it was 16 µM.
